Source: PubChem BioAssay (several laboratories)
TRPC6 inh – inhibitors of mouse TRPC6 channel; HEK293-TRPC6, membrane potential dye, ACh-evoked depolarization; hits give low values; B-score at 10 µM; Q61143; AID 2553; 1.1% of 310,000 active;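 active means B-score under library mean minus 3 SD, initial fluorescence not abnormally high, positive integrated signal ratio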;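 further: B-score derived from integrated fluorescence ratio over the kinetic read; more negative B-score means stronger inhibition of depolarization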
TRPC4 PAM – TRPC4 (mouse) allosteric potentiation. Q9QUQ5. HEK293 TRPC4beta/mu-opioid, DAMGO EC20, Fluo-4 Ca2+ flux; hits give high values. B-score at 10 µM. 0.42% of 310,000 active;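 active means B-score of calcium response area above 5 SD of library B-scores, with initial fluorescence ratio within 5 SD of library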;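 further: B-score of integrated fluorescence ratio over time as area under calcium response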
Target sequence (Q9QUQ5 whole entry, looked up): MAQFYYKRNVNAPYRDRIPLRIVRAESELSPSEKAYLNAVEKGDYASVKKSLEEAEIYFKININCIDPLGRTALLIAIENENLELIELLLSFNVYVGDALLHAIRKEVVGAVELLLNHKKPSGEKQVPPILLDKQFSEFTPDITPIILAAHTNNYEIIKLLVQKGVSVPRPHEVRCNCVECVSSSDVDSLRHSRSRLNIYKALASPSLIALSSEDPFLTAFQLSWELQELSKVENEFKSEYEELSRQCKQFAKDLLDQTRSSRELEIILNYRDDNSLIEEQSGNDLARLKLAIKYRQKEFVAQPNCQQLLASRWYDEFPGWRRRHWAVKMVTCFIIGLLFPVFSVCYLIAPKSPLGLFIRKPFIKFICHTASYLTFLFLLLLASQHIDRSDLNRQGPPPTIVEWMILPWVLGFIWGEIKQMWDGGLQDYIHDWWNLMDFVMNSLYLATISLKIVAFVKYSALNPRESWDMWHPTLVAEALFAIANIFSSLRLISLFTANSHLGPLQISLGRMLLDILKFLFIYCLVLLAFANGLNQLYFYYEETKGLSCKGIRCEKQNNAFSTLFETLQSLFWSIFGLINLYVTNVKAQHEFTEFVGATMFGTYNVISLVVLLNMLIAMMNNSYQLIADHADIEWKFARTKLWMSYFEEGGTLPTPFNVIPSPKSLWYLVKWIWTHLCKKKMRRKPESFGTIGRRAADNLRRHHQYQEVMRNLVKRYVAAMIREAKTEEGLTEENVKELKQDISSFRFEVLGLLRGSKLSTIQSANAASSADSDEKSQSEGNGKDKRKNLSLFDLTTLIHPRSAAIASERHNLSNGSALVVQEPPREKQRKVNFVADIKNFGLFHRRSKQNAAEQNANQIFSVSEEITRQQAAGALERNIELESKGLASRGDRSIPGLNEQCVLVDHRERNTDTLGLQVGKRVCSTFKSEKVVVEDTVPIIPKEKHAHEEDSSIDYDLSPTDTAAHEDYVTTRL
TRPC4 act – opens the mouse TRPC4 cation channel; Q9QUQ5; HEK293 TRPC4beta/mu-opioid, Fluo4 calcium fluorescence; hits give high values; B-score at 10 µM; 0.49% of 310,000 active;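 active means B-score above 5 SD of library B-scores, and initial fluorescence ratio not above library mean plus 5 SD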;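 further: positive B-score marks a calcium rise read as TRPC4 activation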
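Assay system: HEK293 stable line with TRPC4beta plus mu-opioid receptor; schedule: 45 min room-temperature Fluo4 loading, 110 s read; technique: kinetic Fluo4 calcium fluorescence; evaluation: integrated baseline-normalised fluorescence ratio, converted to per-well B score; controls: buffer (low) and maximal DAMGO (high)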
Yeast superoxide – yeast age-related superoxide inhibition as caloric restriction mimetic. S. cerevisiae aged cells, superoxide DHE fluorescence; hits give low values. superoxide response (% of plate mean), % at 10 µM. AID 2690. 0.18% of 330,000 active;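 active means superoxide response under a set limit, about three screen SD below normal, cut at about 65% in these data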;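 further: yeast aged for seven days with compound at 30 °C before DHE staining; 100% = average MFI of all compound-treated wells on the plate with controls excluded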
TRPC4 block – inhibitors of mouse TRPC4 channel | Q9QUQ5 | HEK293 TRPC4beta/mu-opioid, DAMGO-evoked Fluo4 calcium flux; hits give low values | B-score at 10 µM | 0.39% of 300,000 active | AID 2247;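 active means B-score over 3 SD under the library average, no early fluorescence shift, positive overall ratio signal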
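Signal: kinetic Fluo4 fluorescence imaging of calcium influx. Material: stable TRPC4beta/mu-opioid receptor HEK293 cells. Probe or stimulus: DAMGO in two steps, submaximal then maximal.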
TRPC6 activator – activators of mouse TRPC6 channel. HEK293-TRPC6 membrane potential dye fluorescence; hits give high values. 0.13% of 310,000 active. Q61143. B-score at 10 µM;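 active means B-score of the integrated fluorescence ratio above library mean plus 3 SD, and starting fluorescence ratio within library mean plus 5 SD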;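 further: higher score means more depolarization so channel activation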
Starred values were filed as active, the others as inactive; i = inactive; x = no result given. Compounds with a hit are over-represented: about 2.3% of the library has one in this group of screens.

SMILES | TRPC6 inh | TRPC4 PAM | TRPC4 act | Yeast superoxide | TRPC4 block | TRPC6 activator
COc1ccc(N(C)S(=O)(=O)c2cccc(C(=O)NCC(c3cccs3)N(C)C)c2)cc1 (centres undefined) | i | i | i | 101 | -6* | i
COc1ccc(C(=O)C2CCCN(Cc3c(F)ccc(F)c3F)C2)c(OC)c1 (centres undefined) | i | i | i | 99 | i | i
CCOc1cc(O)c(-c2[nH]ncc2-c2nc(C)cs2)cc1CC | i | 20* | i | 105 | i | i
c1ccc(CNc2ncnc3sccc23)cc1 | i | i | i | 82 | i | i
COc1cc(CO)c(Br)cc1OCC(N)=O | i | i | i | 95 | i | i
Clc1ccc2[nH]c3c(c2c1)CNCC3 | i | 19* | i | 90 | i | i
COc1cc(/C=C/C(=O)OCC(=O)NC2CC2)cc(S(=O)(=O)N2CCc3ccccc32)c1OC | i | i | i | 95 | i | i
CN(C)CCOc1ccc2ccccc2c1 | i | 16* | i | 92 | i | i
CCC(=O)N1CCCc2cc(S(=O)(=O)N3CCN(C4CCCCC4)CC3)ccc21 | i | i | i | 95 | i | i
COc1ccc(Br)cc1CN1CCC(N2CCCC2)CC1 | i | 17* | i | 96 | i | i
CCOc1ccc(CSC(=N)N)cc1 | i | i | i | 102 | i | i
O=C(COC(=O)c1c[nH]c(=O)[nH]c1=O)Nc1ccccc1F | i | i | i | 128 | i | i
Cc1sc2ncnc(NCC(c3ccco3)N(C)C)c2c1C (centres undefined) | i | i | 188* | 104 | i | i
O=C(CSc1ncnc2ccccc12)c1ccc2c(c1)OCCO2 | i | i | i | 97 | i | i
CCOc1ccc(CCNC(=O)C2CCCN(c3nn4c(=O)cc(C)nc4s3)C2)cc1OCC (centres undefined) | i | i | i | 109 | i | i
O=C(COc1coc(CN2CCN(c3ccccc3F)CC2)cc1=O)Nc1ccccc1 | i | 32* | i | 129 | i | i
CSc1ccc(CN(C)C(=O)CNC(=O)CNS(=O)(=O)c2ccc(C)c(C)c2)cc1 | i | i | i | 99 | i | i
COc1ccccc1N1CCN(C(=O)CN2C(=O)c3cccc4cccc(c34)C2=O)CC1 | i | i | i | 97 | i | i
CCCCCC(=O)NNC(=S)NC(=O)c1cccc([N+](=O)[O-])c1 | i | i | 60* | 104 | i | i
COc1ccc(C2CC(c3ccccc3)Nc3nc(NC(=O)c4cccs4)nn32)cc1 (centres undefined) | i | i | i | 95 | -6* | i
O=C(CN1CCN(c2cccc(Cl)n2)CC1)N1CC(O)CO1 (centres undefined) | i | i | i | 93 | i | i
Cc1cc(C)c(C)c(OCCN2CCOCC2)c1 | i | 10* | i | 104 | i | i
Cc1ccc(C)c2[nH]c(=O)c(CN(CC3CCCO3)C(=S)NCc3ccco3)cc12 (centres undefined) | i | i | i | 90 | -6* | i
CCn1c(=N)n(CC(=O)c2ccc(Br)s2)c2ccccc21 | i | i | i | 114 | -6* | i
Cc1ccccc1Nc1nc(NCc2ccco2)c2ccccc2n1 | -5.8* | i | 49* | 99 | -9* | i
SMILES | TRPC6 inh | TRPC4 PAM | TRPC4 act | Yeast superoxide | TRPC4 block | TRPC6 activator
Cc1ccc(S(=O)(=O)NCCC(=O)NCC(c2ccco2)N2CCCCC2)cc1C (centres undefined) | i | i | 72* | 99 | -6* | i
O=C(NCCCN1CCN(c2ccccc2)CC1)Nc1ccccc1C(F)(F)F | i | i | i | 99 | -6* | i
CCc1ccccc1N(CC(=O)Nc1cccc(N(C)S(C)(=O)=O)c1)S(C)(=O)=O | i | i | i | 95 | i | i
CN(C)c1ccc(-c2sc(Nc3ccccc3)n[n+]2-c2ccc(F)cc2)cc1 | i | i | 222* | 109 | i | i
COC(=O)c1ccccc1NC(=O)CCC(=O)N1CC(C)Oc2ccc(C)cc21 (centres undefined) | i | i | i | 85 | -8* | i
CC(=O)Nc1cc(-c2nn(C)c(=O)c3ccccc23)ccc1N1CCCCC1 | i | i | i | 96 | i | i
Cn1c(=O)[nH]c(=O)c2c1nc(CN1CCN(c3cccc(Cl)c3)CC1)n2Cc1ccccc1Cl | i | i | i | 97 | i | i
CCOC(=O)c1nnn(-c2nc(N3CCCC3)nc(N3CCCC3)n2)c1-c1ccccc1 | i | i | i | 98 | i | i
NC(=O)N1c2ccccc2C=Cc2ccccc21 | i | i | i | 100 | i | i
COC(=O)c1ccccc1C(=O)c1ccc2c(c1)NC(=O)CO2 | i | i | i | 109 | i | i
O=C(COc1ccc(Br)cc1)Nc1cc(S(=O)(=O)N2CCCCC2)ccc1N1CCCCC1 | i | i | i | 101 | i | i
CC(C)CN(C1CCS(=O)(=O)C1)S(=O)(=O)c1ccc2ccccc2c1 (centres undefined) | i | i | i | 95 | i | i
Cc1cc(N(CCO)CCO)ccc1C(c1ccc(N(CCO)CCO)cc1C)c1ccccc1Cl | i | 11* | i | 97 | i | i
CN1CCCN(Cc2cccc3ccccc23)CC1 | i | 23* | i | 106 | i | i
CN1CCN(C(=O)c2cccn(Cc3c(Cl)cccc3Cl)c2=O)CC1 | i | i | 184* | 104 | i | i
CCC(C)[C@H](NS(=O)(=O)c1ccc(C)cc1)C(=O)N1CCC(C(=O)N[C@H](C(=O)O)c2ccccc2)CC1 (some centres undefined) | i | i | i | 69 | i | i
CN(C)CCCSc1nc(-c2ccccc2)nc2c1CCC2 | i | 16* | i | 161 | i | i
COc1cc(CN2CCN(Cc3ccc(SC)cc3)CC2)cc(OC)c1O | i | i | i | 110 | i | i
CN1/C(=C\C=C2/SC(=S)N(CC(=O)O)C2=O)C(C)(C)c2ccccc21 | i | i | i | 145 | i | i
CCOC(=O)CNC(=O)CSc1nnc(Cn2c(=O)sc3ccccc32)n1C | i | i | i | 95 | i | i
O=C(NCCN1CCOCC1)c1cc2c(=O)n3ccccc3nc2n1Cc1ccccc1 | i | i | i | 94 | i | i
c1ccc2cc(OCCOCCOc3ccc4ccccc4c3)ccc2c1 | i | i | i | 105 | i | i
CCOC(=O)C1(CCOc2ccccc2)CCN(Cc2ccc(OC)c(O)c2)CC1 | i | i | 84* | 93 | i | i
Cc1ccc(-c2c(C(=O)N(C)Cc3ccccc3)oc(=O)c3ccccc23)cc1 | i | i | i | 96 | i | i
